ChEMBL document CHEMBL1949593, “Stilbene-chalcone hybrids: design, synthesis, and evaluation as a new class of antimalarial scaffolds that trigger cell death through stage specific apoptosis” (J Med Chem, 2012)
pIC50: −log10 of the molar value. Calls of active or inactive are those of the source. No cut-off for these calls is given here.

Assays:
[1] = tested on: Plasmodium falciparum; experiment: Induction of apoptosis in chloroquine-sensitive Plasmodium falciparum 3D7 trophozoites assessed as nuclear condensation at 10 uM at 18 hrs by Giemsa staining; format: functional, organism-based
[2] = tested on: Plasmodium falciparum; experiment: Growth inhibition of ring stage chloroquine-sensitive Plasmodium falciparum 3D7 at 10 uM treated for 48 hrs following washout incubated for 48 hrs in drug free medium by SYBR green 1-based fluorescence assay; format: functional, organism-based
Procedure, shortened: (§1)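 Stage-specific exposure of synchronized 3D7: rings 48 h, trophozoites 24 h, schizonts 8 h. Drug was removed by media wash and cultures grew 48 h drug-free, in a separate triplicate set. Growth was read by SYBR Green I fluorescence and expressed as percent inhibition relative to drug-free control.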

[3] = tested on: Plasmodium falciparum; experiment: Growth inhibition of ring stage chloroquine-sensitive Plasmodium falciparum 3D7 at 10 uM treated for 24 hrs followed by washout measured after 72 hrs by Giemsa staining; format: functional, organism-based
Procedure, shortened: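 Synchronized 3D7 ring cultures were exposed for 18, 24 or 48 h, then washed free of drug. Cultures were kept under normal conditions to 96 h total. Giemsa-stained thin smears were read by counting 3000 cells; inhibition is relative to the matching drug-free control.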

[4] = tested on: Plasmodium falciparum; experiment: Growth inhibition of ring stage chloroquine-sensitive Plasmodium falciparum 3D7 at 10 uM treated for 48 hrs following washout incubated for 48 hrs in drug free medium by Giemsa staining; format: functional, organism-based
Procedure, shortened: (§2)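 Highly synchronized 3D7 cultures were exposed by stage: rings 48 h, trophozoites 24 h, schizonts 8 h. After a media wash, cultures grew 48 h in drug-free complete RPMI, in triplicate. Giemsa smears were read by counting 3000 cells per stage; pycnotic parasites were scored nonviable. Inhibition is percent of drug-free control.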

[5] = tested on: Plasmodium falciparum; experiment: Induction of apoptosis in chloroquine-sensitive Plasmodium falciparum 3D7 trophozoites assessed as chromatin condensation at 10 uM at 18 hrs by Hoechst 33342 staining; format: functional, organism-based
Procedure, shortened: (§3)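 3D7 trophozoite cultures were treated 18 or 24 h, and ring cultures 24, 42 or 48 h. Parasites were stained with Hoechst 33342 for 10 min at room temperature, washed with PBS, and smeared. Condensed or fragmented chromatin (blue, 460 nm) was viewed by fluorescence microscopy.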

[6] = Therapeutic index, ratio of IC50 for […] cells to IC50 for ring stage chloroquine-sensitive Plasmodium falciparum 3D7; format: cell-based; details: mouse, read-out: Ratio IC50
Procedure, shortened: (§4)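 HeLa or L929 fibroblasts were seeded at 10^4 cells per well in RPMI with 10% FBS, left overnight, then exposed 24 h at 37 °C, 5% CO2. MTT was added for 3 h; formazan was dissolved in DMSO and read at 570 nm. IC50 came from dose–response curves. Index = IC50(mammalian)/IC50(Pf 3D7, SYBR Green assay).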

[7] = tested on: Plasmodium falciparum; experiment: Induction of internucleosomal fragmentation in ring stage chloroquine-sensitive Plasmodium falciparum 3D7 at 10 uM at 24 hrs by Hoechst 33342 staining; format: functional, organism-based; procedure, shortened: as §3
[8] = tested on: Plasmodium falciparum; experiment: Antimalarial activity against chloroquine-sensitive Plasmodium falciparum 3D7 assessed as merozoites egress at 10 uM treated for 8 hrs followed by washout measured after 48 hrs by Giemsa staining; format: functional, organism-based
Procedure, shortened: (§5)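 Highly synchronized 3D7 schizonts were exposed to drug for 8 h under normal culture conditions, alongside untreated controls. After a media wash, cultures were incubated for 48 h with or without drug. Giemsa-stained thin smears were examined microscopically for parasitemia and stage, and compared with control.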

[9] = tested on: Plasmodium falciparum; experiment: Inhibition of RBC invasion of chloroquine-sensitive Plasmodium falciparum 3D7 schizonts at 10 uM treated for 8 hrs followed by washout measured after 48 hrs by Giemsa staining; format: functional, organism-based; procedure, shortened: as §5
[10] = tested on: Plasmodium falciparum; experiment: Induction of apoptosis in ring stage chloroquine-sensitive Plasmodium falciparum 3D7 assessed as chromatin condensation at 10 uM at 18 hrs by Hoechst 33342 staining; format: functional, organism-based
[11] = tested on: Plasmodium falciparum; experiment: Reduction in parasitemia of chloroquine-sensitive Plasmodium falciparum 3D7 trophozoites at 10 uM after 48 hrs by Giemsa staining; format: functional, organism-based
[12] = tested on: Plasmodium falciparum; experiment: Antimalarial activity against ring stage chloroquine-resistant Plasmodium falciparum Dd2 infected in human O positive erythrocytes after 48 hrs by SYBR green 1 fluorescence assay; format: functional, organism-based; details: Dd2, 48 h
Procedure, shortened: (§6)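 Ring-stage cultures were sorbitol-synchronized in O+ human erythrocytes in RPMI 1640 with 0.5% Albumax, hypoxanthine and gentamicin, then plated at 2% hematocrit and 1% parasitemia. Drugs were tested at 0–100 μM (final DMSO 0.4%) in triplicate for 48 h at 37 °C under 5% O2/5% CO2/90% N2. Read-out was SYBR Green I (ex 497/em 520 nm). IC50 was read visually as 50% growth inhibition, with chloroquine as control.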

[13] = tested on: Plasmodium falciparum; experiment: Induction of apoptosis in ring stage chloroquine-sensitive Plasmodium falciparum 3D7 assessed as disruption of mitochondrial membrane potential at 10 uM by JC-1 staining; format: functional, organism-based
Procedure, shortened: (§7)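 3D7 ring cultures were treated 24, 42 or 48 h, and trophozoite cultures 18 or 24 h. Parasites were stained with JC-1 for 20 min at 37 °C and viewed as wet mounts by fluorescence microscopy. Red-orange aggregate signal (590 nm) indicates intact ΔΨm; green monomer signal (525 nm) indicates dissipation.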

[14] = tested on: Plasmodium falciparum; experiment: Growth inhibition of chloroquine-sensitive Plasmodium falciparum 3D7 schizonts at 10 uM treated for 8 hrs following washout incubated for 48 hrs in drug free medium by SYBR green 1-based fluorescence assay; format: functional, organism-based; procedure, shortened: as §1
[15] = tested on: Plasmodium falciparum; experiment: Induction of internucleosomal fragmentation in chloroquine-sensitive Plasmodium falciparum 3D7 trophozoites at 10 uM at 24 hrs by Hoechst 33342 staining; format: functional, organism-based; procedure, shortened: as §3
[16] = tested on: Plasmodium falciparum; experiment: Induction of apoptosis in chloroquine-sensitive Plasmodium falciparum 3D7 trophozoites assessed as disruption of mitochondrial membrane potential at 10 uM by JC-1 staining; format: functional, organism-based; procedure, shortened: as §7
[17] = Inhibition of Plasmodium falciparum falcipain-2 using benzyloxycarbonyl-Phe-Arg-7-amino-4-methyl coumarin hydrochloride as substrate preincubated for 10 mins prior substrate addition by fluorimetric assay
Procedure, shortened: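 Recombinant falcipain-2 (2 μg) was preincubated 10 min at room temperature with or without compound, in triplicate. Buffer was 100 mM sodium acetate pH 5.5 with 10 mM DTT and 1% final DMSO. Z-Phe-Arg-AMC was then added at 10 μM final. AMC release was read at ex 355/em 460 nm. IC50 was taken by visual matching of 50% inhibition.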

[18] = tested on: Plasmodium falciparum; experiment: Growth inhibition of chloroquine-sensitive Plasmodium falciparum 3D7 trophozoites at 10 uM treated for 24 hrs followed by washout measured after 48 hrs by Giemsa staining; format: functional, organism-based; procedure, shortened: as §2
[19] = tested on: Plasmodium falciparum; experiment: Antimalarial activity against ring stage chloroquine-sensitive Plasmodium falciparum 3D7 infected in human O positive erythrocytes after 48 hrs by SYBR green 1 fluorescence assay; format: functional, organism-based; details: 3D7, 48 h
Procedure, shortened: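 P. falciparum 3D7 in O+ human erythrocytes in complete RPMI with Albumax at 37 °C under 5% O2/5% CO2. Culture was sorbitol-synchronized to rings and plated at 2% hematocrit, 1% parasitemia. Drug range was 0–100 μM with 0.4% final DMSO, in triplicate. After 48 h, SYBR Green I fluorescence was read (ex 497/em 520 nm). IC50 was taken by visual matching of 50% growth inhibition.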

[20] = Therapeutic index, ratio of IC50 for human HeLa cells to IC50 for ring stage chloroquine-sensitive Plasmodium falciparum 3D7; format: cell-based; details: read-out: Ratio IC50; procedure, shortened: as §4
[21] = tested on: Plasmodium falciparum; experiment: Antimalarial activity against ring stage chloroquine-resistant Plasmodium falciparum INDO infected in human O positive erythrocytes after 48 hrs by SYBR green 1 fluorescence assay; format: functional, organism-based; procedure, shortened: as §6
[22] = tested on: Plasmodium falciparum; experiment: Reduction in parasitemia of ring stage chloroquine-sensitive Plasmodium falciparum 3D7 at 10 uM after 48 hrs by Giemsa staining; format: functional, organism-based
[23] = tested on: Plasmodium falciparum; experiment: Induction of apoptosis in ring stage chloroquine-sensitive Plasmodium falciparum 3D7 assessed as nuclear condensation at 10 uM at 24 hrs by Giemsa staining
[24] = Resistance index, ratio of IC50 for ring stage chloroquine-resistant Plasmodium falciparum Dd2 to IC50 for ring stage chloroquine-sensitive Plasmodium falciparum 3D7; format: functional
[25] = tested on: Plasmodium falciparum; experiment: Growth inhibition of chloroquine-sensitive Plasmodium falciparum 3D7 schizonts at 10 uM treated for 8 hrs following washout incubated for 48 hrs in drug free medium by Giemsa staining; format: functional, organism-based; procedure, shortened: as §2
[26] = tested on: Plasmodium falciparum; experiment: Growth inhibition of chloroquine-sensitive Plasmodium falciparum 3D7 trophozoites at 10 uM treated for 24 hrs following washout incubated for 48 hrs in drug free medium by SYBR green 1-based fluorescence assay; format: functional, organism-based; procedure, shortened: as §1
[27] = tested on: Plasmodium falciparum; experiment: Induction of apoptosis in ring stage chloroquine-sensitive Plasmodium falciparum 3D7 assessed as chromatin fragmentation at 10 uM at 18 hrs by Hoechst 33342 staining; format: functional, organism-based
[28] = tested on: Plasmodium falciparum; experiment: Induction of apoptosis in chloroquine-sensitive Plasmodium falciparum 3D7 trophozoites assessed as chromatin fragmentation at 10 uM at 18 hrs by Hoechst 33342 staining; format: functional, organism-based; procedure, shortened: as §3
[29] = tested on: Plasmodium falciparum; experiment: Antimalarial activity against chloroquine-sensitive Plasmodium falciparum 3D7 assessed as inhibition of schizonts growth at 10 uM treated for 8 hrs followed by washout measured after 48 hrs by Giemsa staining; format: functional, organism-based; procedure, shortened: as §5
[30] = Resistance index, ratio of IC50 for ring stage chloroquine-resistant Plasmodium falciparum INDO to IC50 for ring stage chloroquine-sensitive Plasmodium falciparum 3D7; format: functional

Compound: COc1cc(OC)c(OC)cc1/C=C/C(=O)c1ccc(/C=C/c2cc(OC)c(OC(C)=O)c(OC)c2)cc1
- Activity [1]: Active
- growth inhibition (GI) [2]: Active
- growth inhibition (GI) [3]: Active
- growth inhibition (GI) [4]: Active
- Activity [5]: Active
- selectivity ratio [6]: > 45.5
- Activity [7]: inactive
- inhibition [8]: inactive
- inhibition [9]: inactive
- Activity [10]: Active
- Activity [11]: Active
- pIC50 [12]: 5.66
- Activity [13]: Active
- growth inhibition (GI) [14]: inactive
- Activity [15]: Active
- Activity [16]: Active
- pIC50 [17]: 4.60
- growth inhibition (GI) [18]: Active
- pIC50 [19]: 5.66
- selectivity ratio [20]: > 45.5
- pIC50 [21]: 5.70
- Activity [22]: Active
- Activity [23]: Active
- Ratio IC50 [24]: 1
- growth inhibition (GI) [25]: inactive
- growth inhibition (GI) [26]: Active
- Activity [27]: Active
- Activity [28]: Active
- growth inhibition (GI) [29]: inactive
- Ratio IC50 [30]: 0.9
